Assay results published in ChEMBL document CHEMBL1909500, “Synthesis and in vitro anticancer activity of 6,7-methylenedioxy (or 5-hydroxy-6-methoxy)-2-(substituted selenophenyl)quinolin-4-one analogs” (Eur J Med Chem, 2011).
The source made the active and inactive calls. No cut-off for these calls is given here.

How the values were obtained:
HL-60 [1] = assay: Induction of apoptosis in human HL60 cells assessed as caspase-3 activation at 0.1 to 1.0 uM after 24 hrs by Western blot analysis; type: functional, cell-based
Method in brief: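 HL-60 cells at 2 × 10⁵/mL were exposed to the indicated concentrations for 24 h, washed in PBS and lysed for total protein. Immunoblots used HRP-linked secondary antibodies with ECL detection. Cyclin B1, CDK1, caspase-3 (17 kDa active form) and PARP (85 kDa fragment) were quantified and normalised to β-actin.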

M14 = assay: Anticancer activity against human M14 cells after 48 hrs by MTT assay; type: functional; conditions: M14, 48 h
NCI-H322M = assay: Anticancer activity against human NCI-H322M cells after 48 hrs by MTT assay; type: functional
TK-10 = assay: Anticancer activity against human TK10 cells after 48 hrs by MTT assay; type: functional; conditions: TK-10, 48 h
HL-60 [2] = assay: Cytotoxicity against human HL60 cells after 48 hrs by MTT assay; type: functional, cell-based; conditions: HL-60, 48 h
Method in brief: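 H460 or HL-60 cells were exposed to vehicle or compound for 48 h. Growth was read by MTT reduction at 570 nm, and IC50 was calculated.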

NCI-H23 = assay: Anticancer activity against human NCI-H23 cells after 48 hrs by MTT assay; type: functional; conditions: NCI-H23, 48 h
SK-MEL-2 = assay: Anticancer activity against human SK-MEL-2 cells after 48 hrs by MTT assay; type: functional; conditions: SK-MEL-2, 48 h
NCI/ADR-RES = assay: Anticancer activity against human NCI/ADR-RES cells after 48 hrs by MTT assay; type: functional
SK-MEL-5 = assay: Anticancer activity against human SK-MEL-5 cells after 48 hrs by MTT assay; type: functional; conditions: SK-MEL-5, 48 h
BT-549 = assay: Anticancer activity against human BT549 cells after 48 hrs by MTT assay; type: functional; conditions: BT-549, 48 h
U-251 = assay: Anticancer activity against human U251 cells after 48 hrs by MTT assay; type: functional; conditions: U-251, 48 h
[3] = Anticancer activity against human Hs 578T cells after 48 hrs by MTT assay; type: functional
MDA-MB-231 = assay: Anticancer activity against human MDA-MB-231 cells after 48 hrs by MTT assay; type: functional; conditions: MDA-MB-231, 48 h
[4] = read-out: pLC50 (the source's name) (converted)

For `Cc1ccc(-c2cc(=O)c3cc4c(cc3[nH]2)OCO4)[se]1`, the Activity (HL-60 [1]) was “Active”, the GI50 (M14) was 0.229 µM and the CC50 (M14; [4]) was > 100 µM. For the same compound, the TGI (M14; read-out: pTGI) was > 100 µM, the GI50 (NCI-H322M) was > 100 µM and the CC50 (NCI-H322M; [4]) was > 100 µM. The TGI (NCI-H322M; read-out: pTGI) was > 100 µM, the GI50 (TK-10) was 10 µM and the CC50 (TK-10; [4]) was > 100 µM. For the same compound, the TGI (TK-10; read-out: pTGI) was > 100 µM, the IC50 (HL-60 [2]) was 0.3 µM and the GI50 (NCI-H23) was 0.741 µM. The CC50 (NCI-H23; [4]) was > 100 µM, the TGI (NCI-H23; read-out: pTGI) was > 100 µM and the GI50 (SK-MEL-2) was 0.11 µM. The CC50 (SK-MEL-2; [4]) was > 100 µM, the TGI (SK-MEL-2; read-out: pTGI (converted)) was 0.525 µM and the GI50 (NCI/ADR-RES) was 0.316 µM. The CC50 (NCI/ADR-RES; [4]) was > 100 µM, the TGI (NCI/ADR-RES; read-out: pTGI) was > 100 µM and the GI50 (SK-MEL-5) was 0.309 µM. For the same compound, the GI50 (BT-549) was 0.447 µM, the CC50 (BT-549; [4]) was > 100 µM and the TGI (BT-549; read-out: pTGI) was > 100 µM. For the same compound, the GI50 (U-251) was 0.339 µM, the CC50 (U-251; [4]) was > 100 µM and the TGI (U-251; read-out: pTGI) was > 100 µM. The GI50 [3] was 0.347 µM, the CC50 [3, 4] was > 100 µM and the TGI ([3]; read-out: pTGI) was > 100 µM. For the same compound, the GI50 (MDA-MB-231) was 0.501 µM, the CC50 (MDA-MB-231; [4]) was > 100 µM and the TGI (MDA-MB-231; read-out: pTGI) was > 100 µM.
